Only some compounds are listed: those with a hit (about 3.9% of all), similar ones and a draw of the others.
TAAR1 antag: antagonists of human TAAR1 | actives 1.5% (n = 360,000) | inhibition, % at 3 µM | AID 624466 | CHO RD-HGA16 TAAR1, Fluo-8 calcium fluorescence, antagonist;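 active = inhibition above a per-plate cutoff, the mean inhibition of test compounds on that plate plus 3 SD, cut at about 49% in these data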;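 note: 0% = DMSO plus EC80 beta-PEA response and 100% = DMSO alone without agonist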
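System: RD-HGA16 CHO cells with stable hTAAR1 and Gα16 | Probe or stimulus: EC80 β-phenethylamine stimulus | Dosing: 3 µM, single point | Times: Dye loading 75 min at 37 °C, then 30 min room temperature | Measured by: Fluo-8 calcium-sensitive fluorescence | Read-out basis: % inhibition of agonist calcium response | Replicates: n of 1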
CHRM1 PAM: human CHRM1 positive allosteric modulation. actives 0.088% (n = 360,000). AID 588819. activation, % at 3 µM. P11229. CHO-K1 hM1, Fluo-8 calcium fluorescence, ACh EC20; 0% = ACh EC20, 100% = maximal ACh; in the data active = activation above about 19%, passing the limit was not always enough
CHRM1 agonist: activates human CHRM1 receptor. activation, % at 3 µM. P11229. actives 0.33% (n = 360,000). AID 588814. CHO-K1 hM1, Fluo-8 calcium fluorescence, agonist mode; 0% DMSO, 100% acetylcholine EC100;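 active = activation above the run's mean compound activation plus 3 SD, cut at about 16% in these data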;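 note: peak over basal fluorescence ratio within a 140 s kinetic read after compound addition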
TAAR1 ag: agonists of human TAAR1 | CHO RD-HGA16 TAAR1, Fluo-8 calcium fluorescence; vehicle wells 0%, saturating PEA agonist 100% | activation, % at 3 µM | actives 0.99% (n = 360,000);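 active = activation above the mean activation of all test compounds in the run plus 3 SD, cut at about 38% in these data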
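test system = CHO RD-HGA16 cells carrying human TAAR1 plus Gα16 | schedule = 17-24 h seeding, 75 min 37 °C dye, 30 min RT | compound dosing = 3 µM single concentration | control set = DMSO and PEA EC100 | replicates = n 1 | signal = Fluo-8 fluorescence, 5 s baseline then 140 s kinetic read | measure = percent activation vs PEA EC100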
HTR2A ag: agonists of mouse serotonin 5-HT2A receptor (HTR2A). CHO-K1 mHTR2A beta-arrestin complementation, luminescence; percent of 30 µM serotonin response. actives 0.66% (n = 360,000). activation, % at 7.6 µM. P35363;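 active = activation above a run cutoff, the mean activation of all tested compounds plus 3 SD, cut at about 14% in these data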;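 note: 0% = plate median of compound wells and 100% = 30 µM serotonin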
Target sequence (P35363 whole entry, looked up): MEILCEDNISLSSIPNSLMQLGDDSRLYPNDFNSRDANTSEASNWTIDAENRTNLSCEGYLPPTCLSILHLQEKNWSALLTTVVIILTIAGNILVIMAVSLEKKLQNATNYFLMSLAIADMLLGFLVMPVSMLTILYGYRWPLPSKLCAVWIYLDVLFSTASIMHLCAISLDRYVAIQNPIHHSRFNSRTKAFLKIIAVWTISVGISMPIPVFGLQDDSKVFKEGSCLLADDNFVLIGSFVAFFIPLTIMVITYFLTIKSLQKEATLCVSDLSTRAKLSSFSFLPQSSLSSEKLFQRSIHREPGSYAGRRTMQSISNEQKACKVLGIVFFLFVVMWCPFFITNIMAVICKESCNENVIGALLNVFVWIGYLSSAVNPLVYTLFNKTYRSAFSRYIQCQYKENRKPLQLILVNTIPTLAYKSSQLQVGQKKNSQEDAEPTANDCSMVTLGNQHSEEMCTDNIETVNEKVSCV
CHRM1 antagonist: human CHRM1 antagonism | actives 1.3% (n = 360,000) | CHO-K1 hM1, Fluo-8 calcium fluorescence, ACh EC80 antagonist | P11229 | inhibition, % at 3 µM;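 active = percent inhibition above its own plate's cutoff, namely the mean of that plate's compound wells plus 3 SD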;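 note: peak over basal fluorescence ratio during 140 s after agonist addition; 0% = ACh EC80 plus DMSO and 100% = DMSO alone without agonist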
Starred values were filed as active, the others as inactive.

Results for Cc1cccc(OCc2nnc(SCC(=O)Nc3sc(C)c(C)c3C#N)n2C)c1 ?
TAAR1 antag: 22; CHRM1 PAM: 13; CHRM1 agonist: 0; TAAR1 ag: 42*; HTR2A ag: -2; CHRM1 antagonist: -19

How did CC(C)Cc1nnc(NC(=O)CCC(=O)NCCc2ccc(Cl)cc2)s1 do in these assays?
TAAR1 antag: -8; CHRM1 PAM: 4; CHRM1 agonist: 0; TAAR1 ag: 2; HTR2A ag: 0; CHRM1 antagonist: -3

Results for COc1ccc(N2CCN(C(=O)c3ccc(COc4ccc([N+](=O)[O-])cc4)o3)CC2)cc1 ?
TAAR1 antag: 38; CHRM1 PAM: -15; CHRM1 agonist: 0; TAAR1 ag: 3; HTR2A ag: -1; CHRM1 antagonist: 30*

Results for S=C(NCCc1ccccc1)Nc1cccc2cnccc12 ?
TAAR1 antag: 6; CHRM1 PAM: -2; CHRM1 agonist: 1; TAAR1 ag: 51*; HTR2A ag: 11; CHRM1 antagonist: 28

How did CCCCCOc1ccc2oc(=O)c3c(c2c1)CCCN3C(=O)CN1CCCC(C(=O)OCC)C1 (stereo not drawn) do in these assays?
TAAR1 antag: -9; CHRM1 PAM: -19; CHRM1 agonist: -4; TAAR1 ag: 7; HTR2A ag: -1; CHRM1 antagonist: 35*

How did O=C(CN1CCCC1)NC(c1ccccc1)c1ccccc1 do in these assays?
TAAR1 antag: 6; CHRM1 PAM: -26; CHRM1 agonist: -8; TAAR1 ag: 2; HTR2A ag: 4; CHRM1 antagonist: 69*

How did NC(=O)CSc1ncc(-c2ccc([N+](=O)[O-])cc2)[nH]1 do in these assays?
TAAR1 antag: -8; CHRM1 PAM: 0; CHRM1 agonist: -4; TAAR1 ag: 2; HTR2A ag: 4; CHRM1 antagonist: 5

Results for N#C/C(=C\c1ccc(O)cc1)c1nc2ccccc2o1 ?
TAAR1 antag: 22; CHRM1 PAM: -8; CHRM1 agonist: 3; TAAR1 ag: 15; HTR2A ag: -11; CHRM1 antagonist: 12

Results for COc1cccc(NC(=O)CN(C)C(=O)C2CCN(C(=O)c3ccccc3C)CC2)c1 ?
TAAR1 antag: -1; CHRM1 PAM: -1; CHRM1 agonist: -4; TAAR1 ag: 0; HTR2A ag: -4; CHRM1 antagonist: 0

What do the screens show for `O=C(NCC1CCCN(Cc2cccc(F)c2)C1)c1cccc2ccccc12` (stereo not drawn)?
TAAR1 antag: -10; CHRM1 PAM: 9; CHRM1 agonist: -8; TAAR1 ag: 2; HTR2A ag: 1; CHRM1 antagonist: -3

Results for CCN(Cc1ccc2c(c1)OCO2)C(=O)/C=C/c1cccc(Br)c1 ?
TAAR1 antag: 0; CHRM1 PAM: 1; CHRM1 agonist: -7; TAAR1 ag: 7; HTR2A ag: -1; CHRM1 antagonist: -5

Results for C=CCn1c(SCC(=O)Nc2ccc(N3CCOCC3)cc2)nc2ccccc2c1=O ?
TAAR1 antag: -4; CHRM1 PAM: 2; CHRM1 agonist: -3; TAAR1 ag: 1; HTR2A ag: -1; CHRM1 antagonist: -4

What do the screens show for `CN(Cc1ccccc1OCCO)CC1CCCN(CCc2ccc(Cl)cc2)C1` (stereo not drawn)?
TAAR1 antag: -8; CHRM1 PAM: -28; CHRM1 agonist: -9; TAAR1 ag: -2; HTR2A ag: 0; CHRM1 antagonist: 51*

What do the screens show for `CNC(=O)CSc1nnnn1CCCOC`?
TAAR1 antag: 4; CHRM1 PAM: 0; CHRM1 agonist: -3; TAAR1 ag: 4; HTR2A ag: -1; CHRM1 antagonist: 43*

How did Cc1[nH]nc2c1C(c1ccc3c(c1)OCO3)N(Cc1ccccc1)C2=O (stereo not drawn) do in these assays?
TAAR1 antag: 3; TAAR1 ag: -2

How did C=CCc1cc(Cl)ccc1OCCN(C)C do in these assays?
TAAR1 antag: -12; CHRM1 PAM: -19; CHRM1 agonist: -7; TAAR1 ag: 18; HTR2A ag: -10; CHRM1 antagonist: 25*

How did Cc1cccc(C)c1NC(=O)C1C(c2ccc3c(c2)OCO3)=Nc2ccccc2N1C(=O)c1ccccn1 (stereo not drawn) do in these assays?
TAAR1 antag: 12; TAAR1 ag: 3; HTR2A ag: -7

How did C[C@H](NC(=O)c1nc[nH]c1C(=O)NCc1ccc(CNC(=O)OC(C)(C)C)cc1)C(=O)OCc1ccccc1 do in these assays?
TAAR1 antag: 82*; CHRM1 PAM: -21; CHRM1 agonist: -1; TAAR1 ag: 21; HTR2A ag: 0; CHRM1 antagonist: 45*

What do the screens show for `N#Cc1c(/N=C/C=C/c2ccccc2)sc2c1CCCC2`?
TAAR1 antag: 1; CHRM1 PAM: 5; CHRM1 agonist: -8; TAAR1 ag: 17; HTR2A ag: 16*; CHRM1 antagonist: -7

What do the screens show for `COc1cccc(OC)c1CN1CCCC(C(=O)c2ccccc2SC)C1` (stereo not drawn)?
TAAR1 antag: -2; CHRM1 PAM: -4; CHRM1 agonist: -6; TAAR1 ag: 2; HTR2A ag: -4; CHRM1 antagonist: 3

What do the screens show for `CCN(CC)c1ccc(-c2nn3c(-c4n[nH]c5c4CCC5)nnc3s2)cc1`?
TAAR1 antag: -22; CHRM1 PAM: 8; CHRM1 agonist: 4; TAAR1 ag: 8; HTR2A ag: 35*; CHRM1 antagonist: -4

How did Cc1cccc(C)c1OCc1cc(C(=O)N2CCC(c3ccncc3)CC2)no1 do in these assays?
TAAR1 antag: -21; CHRM1 PAM: -14; CHRM1 agonist: -1; TAAR1 ag: -4; HTR2A ag: 5; CHRM1 antagonist: 29*

Results for COC(=O)c1ccc(/C=N/NC(=O)c2ccc3nc[nH]c3c2)cc1 ?
TAAR1 antag: 41; CHRM1 PAM: -6; CHRM1 agonist: 0; TAAR1 ag: 4; HTR2A ag: 4; CHRM1 antagonist: 15

How did COc1ccc(CC(N)c2csc(Nc3ncccn3)n2)cc1 (stereo not drawn) do in these assays?
TAAR1 antag: 0; CHRM1 PAM: 13; CHRM1 agonist: 1; TAAR1 ag: 2; HTR2A ag: 1; CHRM1 antagonist: -14

Screens as filed in PubChem BioAssay.
